In test [1] the test system is EA.hy 926. The test can be described thus: Induction of morphological changes in human EA.hy 926 cells assessed as rounding up after 2 hrs. The class given is functional. In a few lines: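 EA.hy 926 cells (HUVEC–A549 fusion line) grown in DMEM with 2 mM glutamine, 10% FBS and penicillin/streptomycin at 37 °C, 5% CO2. Plated at 5000 cells/well and exposed in triplicate to 10-fold dilutions for 2 h. Solvent control was 1% DMSO. Wells photographed at the centre. Value is the lowest concentration at which rounding up was seen.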

In test [2] the test system is B16. The test can be described thus: Cytotoxicity against mouse B16 cells assessed as cell viability after 48 hrs by MTT test. The class given is functional, cell-based. Particulars: B16, 48 h. Put shortly:
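Murine B16 melanoma cells grown in DMEM with 2 mM L-glutamine, 10% FBS and penicillin/streptomycin at 37 °C, 5% CO2. Cells plated at 5000/well. After 24 h, compound added in triplicate at final 0.25 ng/mL to 25 µg/mL in 10-fold dilutions (DMSO stock, 1% DMSO controls). IC50 from 3–7 independent triplicate experiments.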

The species named for test [3] is Bos taurus. Description: Ratio of IC50 of drug to IC50 of colchicine for calf brain tubulin polymerization. In a few lines: (§1)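 Calf brain tubulin purified by three assembly–disassembly cycles, used at a final 2–3 mg/mL in pH 6.6 buffer (0.1 M MES, 0.5 mM MgCl2, 2 mM EGTA, 1 mM GTP). Assembly followed by turbidity at 400 nm at 37 °C.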
A short description of test [4]: Inhibition of tubulin polymerization. Put shortly: as §1

We go through nine molecules from ChEMBL document CHEMBL1155787, “Synthesis and biological evaluation of new disubstituted analogues of 6-methoxy-3-(3',4',5'-trimethoxybenzoyl)-1H-indole (BPR0L075), as potential antivascular agents” (Bioorg Med Chem, 2008).

Active and inactive are the calls of the source. The calls are words filed in the database; no cut-off is given here.

`COc1cc2c(C(=O)c3cc(OC)c(OC)c(OC)c3)c[nH]c2cc1O`: the Activity in test [1] worked out at 8.74 µM. Moreover, in test [2], the IC50 was found to be 5070 nM. In addition, the Ratio IC50 in test [3] turned out to be 12.
The like results for `COc1cc2c(cc1OS(C)(=O)=O)c(C(=O)c1cc(OC)c(OC)c(OC)c1)cn2S(=O)(=O)c1ccccc1` were, in that order, 10.86 µM, 3290 nM and 15.
Turning to `COc1ccc2c(C(=O)c3cc(OC)c(OC)c(OC)c3)c[nH]c2c1`, the IC50 came out at 2800 nM in test [4] and 13 nM in test [2]. Moreover, the Activity in test [1] worked out at 0.007 µM. In test [3], the Ratio IC50 was 0.4.
Consider `COc1cc2c(C(=O)c3cc(OC)c(OC)c(OC)c3)c[nH]c2cc1OS(C)(=O)=O`, for which, in test [1], the Activity was determined as 28.71 µM. Besides, the IC50 in test [2] was found to be 32400 nM. For the same molecule, the result in test [3] was inactive.
For `COc1cc(C(=O)c2c[nH]c3c(OS(C)(=O)=O)c(OC)ccc23)cc(OC)c1OC`, the Activity in test [1] was found to be 0.013 µM. Also, the IC50 in test [2] is 170 nM. Also, the Ratio IC50 in test [3] amounted to 2.7.
The like results for `COc1cc2c(C(=O)c3cc(OC)c(OC)c(OC)c3)cn(S(=O)(=O)c3ccccc3)c2cc1OS(C)(=O)=O` were, in that order, 1.3 µM, 3140 nM and 18.
On to `COc1cc2[nH]cc(C(=O)c3cc(OC)c(OC)c(OC)c3)c2cc1OS(C)(=O)=O`, for which, in test [1], the Activity stood at 14.35 µM. Moreover, the IC50 in test [2] stood at 13700 nM. The result in test [3] was inactive.
As to `COc1cc2c(c(OC)c1OC)-c1ccc(OC)c(=O)cc1[C@@H](NC(C)=O)CC2` [COLCHICINE], the Activity in test [1] is 0.003 µM. For the same molecule, the IC50 in test [2] was determined as 31 nM.
For `COc1ccc(/C=C\c2cc(OC)c(OC)c(OC)c2)cc1O` [COMBRETASTATIN A4], the IC50 is 2200 nM in test [4] and 3 nM in test [2]. In addition, in test [1], the Activity was determined as 0.008 µM. Moreover, in test [3], the Ratio IC50 came to 0.7.
